Test results reported in ChEMBL document CHEMBL1145935, “Novel sst(4)-selective somatostatin (SRIF) agonists. 4. Three-dimensional consensus structure by NMR” (J Med Chem, 2003).
pIC50: −log10 of the molar value. Several values for one entry are separate records, joined by “and”; a condition that tells them apart may be missing. Equal values may be shown once.

Key:
[1] = target: Somatostatin receptor type 3 (Homo sapiens, UniProt P32745); assay: Binding affinity towards human Somatostatin receptor type 3 using 125I-[Leu8,DTrp22,Tyr25]SRIF-28 as radioligand
Sequence of Somatostatin receptor type 3 (P32745 whole entry): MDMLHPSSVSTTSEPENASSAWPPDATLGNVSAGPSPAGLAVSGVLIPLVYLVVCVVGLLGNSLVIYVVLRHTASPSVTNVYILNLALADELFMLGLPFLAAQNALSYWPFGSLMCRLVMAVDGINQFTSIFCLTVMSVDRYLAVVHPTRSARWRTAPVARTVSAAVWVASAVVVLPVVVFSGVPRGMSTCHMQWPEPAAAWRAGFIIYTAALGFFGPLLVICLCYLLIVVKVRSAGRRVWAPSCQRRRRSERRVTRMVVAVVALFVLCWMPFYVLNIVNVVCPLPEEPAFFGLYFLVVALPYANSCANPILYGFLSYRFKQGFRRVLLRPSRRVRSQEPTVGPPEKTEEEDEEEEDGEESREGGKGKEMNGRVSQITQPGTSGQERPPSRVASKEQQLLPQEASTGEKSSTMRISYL
Procedure, shortened: (§1)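 Competitive radioligand displacement on cloned somatostatin receptors, with non-selective 125I-[Leu8,DTrp22,Tyr25]SRIF-28 as the tracer. IC50 (nM) is taken from the displacement curves. Separate determinations are listed individually, or their number is given in parentheses.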

[2] = target: Somatostatin receptor type 1 (Homo sapiens, UniProt P30872); assay: Binding affinity towards human Somatostatin receptor type 1 using 125I-[Leu8,DTrp22,Tyr25]SRIF-28 as radioligand; procedure, shortened: as §1
Sequence of Somatostatin receptor type 1 (P30872 whole entry): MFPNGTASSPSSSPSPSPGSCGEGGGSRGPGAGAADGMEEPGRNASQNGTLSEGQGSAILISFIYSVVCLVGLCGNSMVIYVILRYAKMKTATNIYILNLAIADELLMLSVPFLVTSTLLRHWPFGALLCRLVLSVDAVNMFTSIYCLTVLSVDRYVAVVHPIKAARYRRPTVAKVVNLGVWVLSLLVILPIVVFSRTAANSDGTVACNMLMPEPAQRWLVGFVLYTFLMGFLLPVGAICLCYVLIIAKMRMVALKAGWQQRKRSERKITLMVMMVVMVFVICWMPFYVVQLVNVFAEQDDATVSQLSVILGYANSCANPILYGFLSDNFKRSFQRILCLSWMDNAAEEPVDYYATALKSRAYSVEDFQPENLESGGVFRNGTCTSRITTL

[3] = target: Somatostatin receptor type 2 (Homo sapiens, UniProt P30874); assay: Binding affinity towards human Somatostatin receptor type 2 using 125I-[Leu8,DTrp22,Tyr25]SRIF-28 as radioligand; procedure, shortened: as §1
Sequence of Somatostatin receptor type 2 (P30874 whole entry): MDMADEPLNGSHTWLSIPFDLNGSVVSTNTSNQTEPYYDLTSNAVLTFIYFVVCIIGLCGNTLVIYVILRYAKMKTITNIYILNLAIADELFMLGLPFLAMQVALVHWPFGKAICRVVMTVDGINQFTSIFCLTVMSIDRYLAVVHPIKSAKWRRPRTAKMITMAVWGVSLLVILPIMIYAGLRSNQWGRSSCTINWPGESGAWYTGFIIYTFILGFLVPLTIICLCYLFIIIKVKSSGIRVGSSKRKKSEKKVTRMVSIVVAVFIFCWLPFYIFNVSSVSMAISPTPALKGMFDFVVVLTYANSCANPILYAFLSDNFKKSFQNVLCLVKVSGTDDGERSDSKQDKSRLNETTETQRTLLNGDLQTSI

[4] = target: Somatostatin receptor type 5 (Homo sapiens, UniProt P35346); assay: Binding affinity towards human Somatostatin receptor type 5 using 125I-[Leu8,DTrp22,Tyr25]SRIF-28 as radioligand; procedure, shortened: as §1
Sequence of Somatostatin receptor type 5 (P35346 whole entry): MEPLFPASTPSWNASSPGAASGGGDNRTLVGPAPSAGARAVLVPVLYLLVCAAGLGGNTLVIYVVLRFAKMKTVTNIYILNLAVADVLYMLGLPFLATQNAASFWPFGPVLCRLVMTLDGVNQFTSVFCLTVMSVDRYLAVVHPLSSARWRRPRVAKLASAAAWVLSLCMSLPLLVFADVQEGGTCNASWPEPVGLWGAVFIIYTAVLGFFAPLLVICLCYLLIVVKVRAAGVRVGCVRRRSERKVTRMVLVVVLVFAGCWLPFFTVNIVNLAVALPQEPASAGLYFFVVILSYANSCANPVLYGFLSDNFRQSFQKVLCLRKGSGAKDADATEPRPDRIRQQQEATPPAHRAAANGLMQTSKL

[5] = target: Somatostatin receptor type 4 (Homo sapiens, UniProt P31391); assay: Binding affinity towards human Somatostatin receptor type 4 using 125I-[Leu8,DTrp22,Tyr25]SRIF-28 as radioligand
Sequence of Somatostatin receptor type 4 (P31391 whole entry): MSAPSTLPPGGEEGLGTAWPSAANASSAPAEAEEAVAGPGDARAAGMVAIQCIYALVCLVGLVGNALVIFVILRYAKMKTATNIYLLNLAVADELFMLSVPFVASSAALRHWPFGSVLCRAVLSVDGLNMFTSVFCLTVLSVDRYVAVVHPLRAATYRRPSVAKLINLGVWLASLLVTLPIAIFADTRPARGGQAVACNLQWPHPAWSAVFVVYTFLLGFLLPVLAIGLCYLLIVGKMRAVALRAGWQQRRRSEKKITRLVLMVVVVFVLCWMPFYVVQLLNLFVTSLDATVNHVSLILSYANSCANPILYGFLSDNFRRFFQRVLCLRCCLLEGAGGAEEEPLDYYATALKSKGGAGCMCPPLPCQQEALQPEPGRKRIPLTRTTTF

| Compound | pIC50 [1] | pIC50 [2] | pIC50 [3] | pIC50 [4] | pIC50 [5] |
| --- | --- | --- | --- | --- | --- |
| C[C@@H](O)[C@@H]1NC(=O)[C@H](CCCCN)NC(=O)[C@H]([C@@H](C)c2ccc3ccccc3c2)NC(=O)[C@H](Cc2ccc(O)cc2)NC(=O)[C@H](Cc2ccccc2)NC(=O)[C@@H](N)CSSC[C@@H](C(=O)O)NC(=O)[C@H](Cc2ccccc2)NC1=O | 6.08 | – | 6.71 | 6.44 | 8.55 |
| C[C@@H](O)[C@@H]1NC(=O)[C@H](CCCCN)NC(=O)[C@H]([C@@H](C)c2ccc3ccccc3c2)NC(=O)[C@H](Cc2ccc(O)cc2)NC(=O)[C@H](Cc2ccccc2)NC(=O)[C@H](N)CSSC[C@@H](C(=O)O)NC(=O)[C@H](Cc2ccccc2)NC1=O | 6.18 | < 5.00 | 6.47 | 6.18 | 8.46 |
| C[C@@H](O)[C@@H]1NC(=O)[C@H](CCCCN)NC(=O)[C@H](Cc2c[nH]c3ccccc23)NC(=O)N(C)[C@H](C(=O)c2ccccc2)NC(=O)[C@H](Cc2ccccc2)NC(=O)[C@@H](N)CSSC[C@@H](C(=O)O)NC(=O)[C@H](Cc2ccccc2)NC1=O (stereo in doubt) | 6.14 | < 5.00 | < 6.00 | < 6.00 | 6.88 |
| C[C@@H](O)[C@@H]1NC(=O)[C@H](CCCCN)NC(=O)[C@@H](Cc2c[nH]c3ccccc23)NC(=O)N(C)[C@@H](C(=O)c2ccccc2)NC(=O)[C@H](Cc2ccccc2)NC(=O)[C@@H](N)CSSC[C@@H](C(=O)O)NC(=O)[C@H](Cc2ccccc2)NC1=O (stereo in doubt) | 6.35 | < 6.00 | 6.34 | 6.11 | 8.28 |
| C[C@H](c1ccc2ccccc2c1)[C@@H]1NC(=O)[C@H](Cc2ccc(O)cc2)NC(=O)[C@H](Cc2ccccc2)NC(=O)[C@H](N)CSSC[C@@H](C(=O)O)NC(=O)[C@H](Cc2ccccc2)NC(=O)[C@H]([C@@H](C)O)NC(=O)[C@H](CCCCN)NC1=O | 7.74 | 6.39 | 7.52 | 7.74 | 8.64 |

The remaining lines, values ahead:

| pIC50 [1] | pIC50 [2] | pIC50 [3] | pIC50 [4] | pIC50 [5] | Compound |
| --- | --- | --- | --- | --- | --- |
| < 5.00 | < 5.00 | < 5.00 | < 6.00 | – | C[C@@H]1NC(=O)[C@H](Cc2ccccc2)NC(=O)[C@@H](N)CSSC[C@@H](C(=O)O)NC(=O)[C@H](C)NC(=O)[C@H]([C@@H](C)O)NC(=O)[C@H](CCCCN)NC(=O)[C@H](Cc2c[nH]c3ccccc23)NC1=O |
| < 5.00 | < 5.00 | < 6.00 and 6.02 | < 6.00 | – | C[C@@H]1NC(=O)[C@H](Cc2ccccc2)NC(=O)[C@@H](N)CSSC[C@@H](C(=O)O)NC(=O)[C@H](C)NC(=O)[C@H]([C@@H](C)O)NC(=O)[C@H](CCCCN)NC(=O)[C@@H](Cc2c[nH]c3ccccc23)NC1=O |
| 6.39 | < 5.00 | < 6.00 | < 6.00 | 8.27 | C[C@@H](O)[C@@H]1NC(=O)[C@H](CCCCN)NC(=O)[C@H](Cc2c[nH]c3ccccc23)NC(=O)N(C)[C@@H](C(=O)c2ccccc2)NC(=O)[C@@H](Cc2ccccc2)NC(=O)[C@@H](N)CSSC[C@@H](C(=O)O)NC(=O)[C@H](Cc2ccccc2)NC1=O (stereo in doubt) |
| < 6.00 | < 5.00 | < 6.00 | < 6.00 | 6.82 | C[C@@H](O)[C@@H]1NC(=O)[C@H](CCCCN)NC(=O)[C@@H](Cc2c[nH]c3ccccc23)NC(=O)N(C)[C@H](C(=O)c2ccccc2)NC(=O)[C@H](Cc2ccccc2)NC(=O)[C@@H](N)CSSC[C@@H](C(=O)O)NC(=O)[C@H](Cc2ccccc2)NC1=O (stereo in doubt) |
